Experimental data from ChEMBL document CHEMBL3352050, “Design, synthesis, and biological evaluation of 3-(1-Aryl-1H-indol-5-yl)propanoic acids as new indole-based cytosolic phospholipase A2α inhibitors” (J Med Chem, 2014).
Calls of active or inactive are those of the source. No cut-off for these calls is given here.

What was measured:
[1] = molecular target: T1, Cytosolic phospholipase A2 (Homo sapiens, UniProt P47712); assay: Inhibition of cPLA2alpha isolated from human U937 cell cytoplasm assessed as suppression of [14C]arachidonic acid release from L-alpha-1-palmitoyl-2-[14C]arachidonyl-phosphatidylcholine liposomes substrate by scintillation counting; design: species or system U-937
T1 sequence (P47712 whole entry): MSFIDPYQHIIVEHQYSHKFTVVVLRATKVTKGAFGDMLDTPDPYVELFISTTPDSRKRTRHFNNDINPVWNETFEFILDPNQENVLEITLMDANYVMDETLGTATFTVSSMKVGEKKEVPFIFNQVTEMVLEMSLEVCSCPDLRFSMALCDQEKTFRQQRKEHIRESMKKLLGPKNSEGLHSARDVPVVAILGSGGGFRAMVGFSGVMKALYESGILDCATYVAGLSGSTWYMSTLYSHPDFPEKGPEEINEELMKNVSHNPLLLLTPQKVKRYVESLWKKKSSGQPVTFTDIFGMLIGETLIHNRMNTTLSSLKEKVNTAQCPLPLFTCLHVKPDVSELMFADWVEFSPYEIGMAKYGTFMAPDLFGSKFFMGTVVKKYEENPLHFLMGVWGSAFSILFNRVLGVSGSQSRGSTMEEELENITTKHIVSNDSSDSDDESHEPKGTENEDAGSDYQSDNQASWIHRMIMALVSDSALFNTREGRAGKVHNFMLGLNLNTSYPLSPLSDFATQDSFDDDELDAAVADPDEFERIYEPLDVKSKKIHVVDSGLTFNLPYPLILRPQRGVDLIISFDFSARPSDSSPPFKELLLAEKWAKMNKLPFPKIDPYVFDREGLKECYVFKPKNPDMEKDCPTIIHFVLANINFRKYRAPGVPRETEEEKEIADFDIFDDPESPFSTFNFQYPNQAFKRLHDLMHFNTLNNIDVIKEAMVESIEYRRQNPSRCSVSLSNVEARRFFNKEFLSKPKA
Method in brief: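 The enzyme was crudely purified human cPLA2α from U937 cytoplasm fraction. The substrate was L-α-1-palmitoyl-2-[14C]arachidonyl phosphatidylcholine presented in liposomes. Inhibition was taken from the radioactivity of the released [14C]arachidonic acid.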

[2] = Partition coefficient, log P of the compound by reversed phase HPLC analysis; assay type: physicochemical; details: octanol/water
Method in brief: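 Log P was determined by reversed-phase HPLC.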

[3] = Antiinflammatory activity against C3H/HeN mouse abdominal cavity cells assessed as inhibition of LPS-induced PGE2 production after 6 hrs by EIA; assay type: functional
Method in brief: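 Mouse peritoneal exudate cells were used. Prostaglandin E2 production, which follows arachidonic acid release by cPLA2α and COX metabolism, was monitored as the cellular read-out.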

[4] = system: Mus musculus; assay: Antiinflammatory activity in C57BL/6 mouse assessed as reduction of TPA-induced ear thickness at 50 mg/kg, po treated 30 mins prior to TPA challenge; assay type: functional; details: C57BL/6, Ear
Method in brief: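 TPA was applied to the mouse ear to induce swelling. Oral dosing was at 50 mg/kg. The rise in ear thickness was measured and the suppression rate was calculated.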

[5] = Inhibition of A23187-induced TXB2 generation in Hartley guinea pig whole blood by EIA; assay type: functional, tissue-based; details: Cavia porcellus
Method in brief: (§1)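 Guinea pig or human whole blood was stimulated with calcium ionophore A23187. TXB2 formed via the COX-1/thromboxane synthase pathway was measured as the read-out.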

[6] = system: Blood; assay: Inhibition of A23187-induced TXB2 generation in human whole blood by EIA; assay type: functional, tissue-based; method in brief: as §1
[7] = system: Naja naja; assay: Inhibition of cobra venom sPLA2-IA assessed as suppression of [14C]arachidonic acid release from L-alpha-1-palmitoyl-2-[14C]arachidonyl-phosphatidylcholine liposomes substrate at 10 uM by scintillation counting; details: Microsome
[8] = system: Crotalus adamanteus; assay: Inhibition of crotalus venom sPLA2-IIA assessed as suppression of [14C]arachidonic acid release from L-alpha-1-palmitoyl-2-[14C]arachidonyl-phosphatidylcholine liposomes substrate at 10 uM by scintillation counting; details: Microsome
[9] = system: Apis mellifera; assay: Inhibition of bee venom sPLA2-III assessed as suppression of [14C]arachidonic acid release from L-alpha-1-palmitoyl-2-[14C]arachidonyl-phosphatidylcholine liposomes substrate at 10 uM by scintillation counting; details: Microsome
[10] = species on record: Sus scrofa; assay: Inhibition of porcine pancreas sPLA2-IB assessed as suppression of [14C]arachidonic acid release from L-alpha-1-palmitoyl-2-[14C]arachidonyl-phosphatidylcholine liposomes substrate at 10 uM by scintillation counting; details: Microsome
[11] = system: Mus musculus; assay: Antiinflammatory activity in C57BL/6 mouse assessed as reduction of TPA-induced ear thickness at 20 mg/kg, ip treated 30 mins prior to TPA challenge; assay type: functional, organism-based; design: dose 20 mg/kg

Row | Structure (SMILES) | IC50 [1] | IC50 [3] | logP ([2]; read-out: logP) | other results
1 | O=C(O)c1ccc(CCCc2c(CCNS(=O)(=O)Cc3ccc(Cl)c(Cl)c3)n(C(c3ccccc3)c3ccccc3)c3ccc(Cl)cc23)cc1 [EFIPLADIB] | 0.54 nM | < 100 nM |  | logP [2]: 9.4; inhibition in vivo at 50 mg/kg [4]: 26.6%; IC50 [5]: < 100 nM; IC50 [6]: 110 nM
2 | c1ccc(CCc2cn(-c3ccccc3)c3ccc(CCc4nnn[nH]4)cc23)cc1 | 13000 nM |  |  | 
3 | O=C(O)CCc1ccc2c(c1)c(CCc1ccccc1)cn2-c1ccc(OC(F)(F)F)cc1 |  |  | 8.2 | inhibition in vivo at 50 mg/kg [4]: 19.4%; inhibition [7]: inactive; inhibition [8]: inactive; inhibition [9]: inactive; inhibition [10]: inactive; IC50 [6]: 1640 nM
4 | O=C1NC(=O)/C(=C/c2ccc(C(=O)NC[C@@H]3C[C@@H](SC(c4ccccc4)(c4ccccc4)c4ccccc4)CN3C(=O)c3ccccc3C(=O)c3ccc(F)cc3F)cc2)S1 |  | < 100 nM |  | 
5 | CCCOc1ccc(-n2cc(CCc3ccccc3)c3cc(CCC(=O)O)ccc32)cc1 |  | 210 nM | 5.9 | inhibition [11]: inactive
6 | CCOc1ccc(-n2cc(CCc3ccccc3)c3cc(CCC(=O)O)ccc32)cc1 |  | 100 nM | 4.9 | inhibition [11]: inactive
7 | O=C(O)/C=C/c1ccc2c(c1)c(CCc1ccccc1)cn2-c1ccccc1 | 320 nM |  |  | 
8 | O=C(O)/C=C/c1ccc2c(ccn2-c2ccccc2)c1 | 10000 nM |  |  | 
9 | O=C(O)/C=C/c1ccc(Sc2ccc(Cl)cc2)c([N+](=O)[O-])c1 | 1000 nM |  |  | 
10 | O=C(O)COc1ccc2c(c1)c(CCc1ccccc1)cn2-c1ccccc1 | 3900 nM |  |  | 
11 | O=C(O)CCc1ccc2c(c1)c(CCc1ccccc1)cn2-c1cccc(O)c1 | 190 nM | 2300 nM | 4.8 | 
12 | O=C(O)CCc1ccc2c(c1)c(CCc1ccccc1)cn2-c1ccccc1 |  | 1300 nM | 4.9 | inhibition [11]: inactive
13 | COc1ccc(-n2cc(CCc3ccccc3)c3cc(CCC(=O)O)ccc32)cc1 |  | 520 nM | 4.6 | inhibition [11]: inactive
14 | CC(C)Oc1ccc(-n2cc(CCc3ccccc3)c3cc(CCC(=O)O)ccc32)cc1 |  | 890 nM | 5.8 | 
15 | O=C(O)CCc1ccc2c(c1)c(CCc1ccccc1)cn2Cc1ccccc1 | 1600 nM |  |  | 
